# Data published in ChEMBL document CHEMBL4665798, “Novel Human Urate Transporter 1 Inhibitors as Hypouricemic Drug Candidates with Favorable Druggability” (J Med Chem, 2020).
# Key:
# [1] = AUC (0 to infinity) in Sprague-Dawley rat at 10 mg/kg, po by LC-MS analysis; assay type: ADME, organism-based; design: time infinity, route oral, dose 10 mg/kg; details: in vivo
# Method in brief: (§1)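 Male Sprague-Dawley rats, two groups, dosed iv or orally; compound in PEG 400/normal saline (70/30, V/V). Oral blood from sinus jugularis at 5 min to 24 h, plasma by centrifugation at 2200 g, stored -20 °C. Plasma with internal standard precipitated by methanol, quantified by LC-MS against spiked blank-plasma standard curves. Mean ± SD, n = 5.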
# [2] = AUC (0 to t) in Sprague-Dawley rat at 10 mg/kg, po by LC-MS analysis; assay type: ADME, organism-based; design: dose 10 mg/kg; details: in vivo; method in brief: as §1
# [3] = Oral bioavailability in Sprague-Dawley rat at 10 mg/kg by LC-MS analysis; assay type: ADME, organism-based; details: in vivo; method in brief: as §1
# [4] = AUC (0 to infinity) in Sprague-Dawley rat at 20 mg/kg, po by LC-MS analysis; assay type: ADME, organism-based; design: route oral, time infinity, dose 20 mg/kg; details: in vivo
# [5] = AUC (0 to t) in Sprague-Dawley rat at 20 mg/kg, po by LC-MS analysis; assay type: ADME, organism-based; design: dose 20 mg/kg; details: in vivo
# [6] = AUC (0 to infinity) in male Kunming mouse at 50 mg/kg, po by LC-MS/MS analysis; assay type: ADME, organism-based; design: route oral, time infinity, dose 50 mg/kg; details: in vivo
# Method in brief: (§2)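 Male Kunming mice, ten in total, split into five groups; single oral dose in PEG 400/normal saline (70/30, v/v). Blood taken from submandibular or saphenous vein into K2EDTA tubes at 0.25, 0.5, 1, 2, 4, 8, 24, 48, 72 h. Plasma spun at about 4 °C and kept at -70 °C. Acetonitrile precipitation with dexamethasone internal standard, then LC-MS/MS against plasma standard curves.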
# [7] = species on record: Rattus norvegicus; experiment: Potency index, ratio of lesinurad to test compound for hypouricemic activity in rat model of xanthine/potassium oxonate-induced acute hyperuricemia assessed as decrease in serum uric acid level; assay type: functional
# [8] = biological target: T1, Solute carrier family 22 member 12 (Homo sapiens, UniProt Q96S37); experiment: Potency index, ratio of lesinurad IC50 to test compound IC50 for inhibition of human URAT1 expressed in HEK293T cells assessed as reduction in [14C]uric acid uptake preincubated for 15 mins followed by [14C]uric acid addition by liquid scintillation counting method; assay type: cell-based
# T1 sequence (Q96S37 whole entry): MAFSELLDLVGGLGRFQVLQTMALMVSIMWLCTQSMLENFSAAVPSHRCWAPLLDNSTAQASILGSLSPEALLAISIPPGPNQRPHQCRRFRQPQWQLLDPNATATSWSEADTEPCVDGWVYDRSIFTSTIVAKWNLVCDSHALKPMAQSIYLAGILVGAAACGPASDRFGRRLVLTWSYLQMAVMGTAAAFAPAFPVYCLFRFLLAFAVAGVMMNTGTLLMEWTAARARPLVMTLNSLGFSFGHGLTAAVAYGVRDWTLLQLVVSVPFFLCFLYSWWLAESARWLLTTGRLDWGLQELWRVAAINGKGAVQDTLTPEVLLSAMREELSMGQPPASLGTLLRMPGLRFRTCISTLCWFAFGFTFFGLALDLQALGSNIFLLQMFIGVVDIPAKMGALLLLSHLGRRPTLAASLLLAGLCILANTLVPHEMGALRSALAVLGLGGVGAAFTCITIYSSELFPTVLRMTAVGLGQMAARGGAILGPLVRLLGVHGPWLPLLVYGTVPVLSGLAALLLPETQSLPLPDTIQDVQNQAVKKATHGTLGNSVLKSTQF
# [9] = Half-life in male Kunming mouse at 500 mg/kg, po by LC-MS/MS analysis; assay type: ADME, organism-based; details: in vivo
# Method in brief: (§3)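 Male Kunming mice given oral compound in PEG 400/normal saline (70/30, V/V). Blood from submandibular or saphenous vein into K2EDTA tubes at 0.25 to 72 h. Plasma spun at 3200g near 4 °C, kept -70 °C, precipitated with acetonitrile plus dexamethasone internal standard. Quantified by LC-MS/MS against spiked blank-plasma standard curves.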
# [10] = Tmax in male Kunming mouse at 500 mg/kg, po by LC-MS/MS analysis; assay type: ADME, organism-based; details: in vivo; method in brief: as §3
# [11] = Cmax in male Kunming mouse at 50 mg/kg, po by LC-MS/MS analysis; assay type: ADME, organism-based; design: route oral, dose 50 mg/kg; details: in vivo; method in brief: as §2
# [12] = Half-life in Sprague-Dawley rat at 20 mg/kg, po by LC-MS analysis; assay type: ADME, organism-based; details: in vivo
# [13] = MRT (0 to infinity) in male Kunming mouse at 50 mg/kg, po by LC-MS/MS analysis; assay type: ADME, organism-based; details: in vivo; method in brief: as §2
# [14] = Half-life in male Kunming mouse at 2 mg/kg, po by LC-MS/MS analysis; assay type: ADME, organism-based; details: in vivo; method in brief: as §2
# [15] = Tmax in Sprague-Dawley rat at 20 mg/kg, po by LC-MS analysis; assay type: ADME, organism-based; details: in vivo
# [16] = Half-life in male Kunming mouse at 50 mg/kg, po by LC-MS/MS analysis; assay type: ADME, organism-based; details: in vivo; method in brief: as §2
# [17] = MRT (0 to infinity) in male Kunming mouse at 500 mg/kg, po by LC-MS/MS analysis; assay type: ADME, organism-based; details: in vivo; method in brief: as §3
# [18] = Cmax in male Kunming mouse at 500 mg/kg, po by LC-MS/MS analysis; assay type: ADME, organism-based; design: route oral, dose 500 mg/kg; details: in vivo; method in brief: as §3
# [19] = MRT (0 to infinity) in Sprague-Dawley rat at 20 mg/kg, po by LC-MS analysis; assay type: ADME, organism-based; details: in vivo
SMILES,AUC(0-inf) [1],AUC(0-t) [2],bioavailability [3],AUC(0-inf) [4],AUC(0-t) [5],AUC(0-inf) [6],Ratio [7],Ratio IC50 [8],half-life [9],Tmax [10],Cmax [11],half-life [12],MRT inf [13],half-life [14],Tmax [15],half-life [16],MRT inf [17],Cmax [18],MRT inf [19]
O=C(CSc1nnc(Br)n1-c1ccc(C2CC2)c2ccccc12)NS(=O)(=O)c1ccc(Br)cc1,19600 ng·h/mL,19400 ng·h/mL,63.4%,,,,,,,,,,,,,,,,
CC(Sc1nc2ncccc2n1-c1ccc(C2CC2)c2ccccc12)C(=O)O (racemic),,,,88800 ng·h/mL,53200 ng·h/mL,335000 ng·h/mL,1.6,> 8,3.9 h,18.7 h,37.9 µg/mL,3.4 h,6.16 h,4.24 h,2 h,7.06 h,15.7 h,149 µg/mL,5.3 h
